Screens deposited in PubChem BioAssay by several laboratories.
Most compounds without a hit are left out; they make up all but 12% or so of the library.
Lmaj promast = reduces viability of Leishmania major promastigotes. resazurin fluorescence viability. inhibition, % at 10 µM. hit rate 9% among 200,000; in the data active = inhibition above about 50%;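 note: promastigotes grown with compound for 44 hours at 28 °C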
WT yeast gro inh = growth inhibition of WT yeast, mitochondrial fusion screen | mitochondrial fusion phenotypic screen, WT strain | AID 1362 | inhibition, % at 10 µM | hit rate 2.1% among 190,000; in the data active = inhibition above about 58%; tested in S. cerevisiae
ABCG2 block = inhibitors of human ABCG2 transporter, ABCB1 counter-screen. hit rate 0.1% among 190,000. Q9UNQ0. inhibition, % at 6.6 µM. IgMXP3 cells, JC-1 efflux, flow cytometry. AID 1325;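 active = inhibition above 80%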;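 note: 0% = DMSO and 100% = nicardipine control wells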
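test system = two drug-resistant human cell lines, ABCG2 and ABCB1 | amount = 3 million cells/mL final, two lines in 1:1 ratio | reagent = JC-1 transporter substrate | doses = one concentration, 6.6 µM final | incubation = 10 min at 25 °C | signal = flow cytometric JC-1 green MFI at 530 nm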
ABCB1 inh = inhibitors of human ABCB1 transporter, ABCG2 counter-screen; P08183; hit rate 0.067% among 190,000; inhibition, % at 6.6 µM; CCRF-Adr cells, JC-1 efflux, flow cytometry; in the data active = inhibition above about 40%;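 note: 0% = vehicle and 100% = reference inhibitor; higher value means more JC-1 retained so stronger ABCB1 efflux block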
Target sequence (P08183 whole entry, looked up): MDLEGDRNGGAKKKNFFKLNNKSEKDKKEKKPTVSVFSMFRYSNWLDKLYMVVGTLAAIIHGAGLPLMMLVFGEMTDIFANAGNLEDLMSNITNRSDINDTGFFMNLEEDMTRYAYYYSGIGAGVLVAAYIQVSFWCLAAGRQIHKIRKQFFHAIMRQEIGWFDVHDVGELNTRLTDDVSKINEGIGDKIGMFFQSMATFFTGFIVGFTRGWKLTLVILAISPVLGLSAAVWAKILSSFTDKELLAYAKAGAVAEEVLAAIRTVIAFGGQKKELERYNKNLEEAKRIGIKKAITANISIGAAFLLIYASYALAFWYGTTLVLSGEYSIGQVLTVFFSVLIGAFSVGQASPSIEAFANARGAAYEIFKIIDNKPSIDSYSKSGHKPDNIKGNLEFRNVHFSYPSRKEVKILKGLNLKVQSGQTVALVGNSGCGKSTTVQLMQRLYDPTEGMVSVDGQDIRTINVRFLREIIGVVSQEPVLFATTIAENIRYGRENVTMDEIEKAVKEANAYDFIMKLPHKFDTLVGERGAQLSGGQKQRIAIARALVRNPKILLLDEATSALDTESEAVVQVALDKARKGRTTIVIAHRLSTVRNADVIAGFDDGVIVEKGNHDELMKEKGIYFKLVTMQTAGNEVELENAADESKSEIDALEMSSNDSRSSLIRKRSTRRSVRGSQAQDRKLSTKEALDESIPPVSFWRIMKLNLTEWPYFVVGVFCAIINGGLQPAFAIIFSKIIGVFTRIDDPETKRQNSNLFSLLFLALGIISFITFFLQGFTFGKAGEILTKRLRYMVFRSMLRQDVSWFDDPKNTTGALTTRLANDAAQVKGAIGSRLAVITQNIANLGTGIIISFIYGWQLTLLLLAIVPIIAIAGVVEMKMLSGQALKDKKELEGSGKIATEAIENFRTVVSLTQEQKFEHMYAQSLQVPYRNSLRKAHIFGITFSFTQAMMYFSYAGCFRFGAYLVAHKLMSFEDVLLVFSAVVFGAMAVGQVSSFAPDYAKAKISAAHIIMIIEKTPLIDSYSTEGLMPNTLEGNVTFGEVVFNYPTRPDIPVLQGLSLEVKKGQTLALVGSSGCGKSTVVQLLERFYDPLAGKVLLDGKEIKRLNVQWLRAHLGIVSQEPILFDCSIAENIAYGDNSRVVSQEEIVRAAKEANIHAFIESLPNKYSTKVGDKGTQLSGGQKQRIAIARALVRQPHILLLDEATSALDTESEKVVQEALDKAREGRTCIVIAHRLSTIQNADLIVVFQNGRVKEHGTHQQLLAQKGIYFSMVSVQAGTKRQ
RAM network inh = inhibitors of the yeast RAM network; hit rate 1.8% among 190,000; inhibition, % at 50 µM; S. cerevisiae dse1pr::URA3 reporter, 5-FOA growth OD615, 2 d; analog-sensitive cbk1-as2 kinase mutant strain;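 active = inhibition above a set limit, 3 SD over mean compound inhibition, cut at about 8.4% in these data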;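 note: 0% = DMSO-only wells with no growth and 100% = 10 µM 1-NA-PP1 full growth; inhibition rescues growth on 5-FOA so higher OD means more RAM inhibition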
An asterisk follows results filed as active.

For Cc1ccc(S(C)(=O)=O)cc1S(=O)(=O)Nc1cccc(Cl)c1 the results were Lmaj promast 48, WT yeast gro inh -6, ABCG2 block 6, ABCB1 inh 0 and RAM network inh 4.
Screening COc1ccc(NC(=S)NCCc2ccc(S(N)(=O)=O)cc2)c(OC)c1 returned Lmaj promast -2, WT yeast gro inh -16, ABCG2 block 0, ABCB1 inh 0 and RAM network inh 0.
CC(=O)O[C@]1(C(C)=O)CC[C@H]2[C@@H]3C=C(Cl)C4=CC(=O)CC[C@]4(C)[C@H]3CC[C@@]21C was read as Lmaj promast 68*, WT yeast gro inh 34, ABCG2 block 33, ABCB1 inh 6 and RAM network inh 8.8*.
`COc1ccc(CCn2c(-c3cc([N+](=O)[O-])cc([N+](=O)[O-])c3)nc3nc4ccccc4nc32)cc1OC` gave Lmaj promast 80*, WT yeast gro inh 10, ABCG2 block 32, ABCB1 inh 4 and RAM network inh 3.
O=C1N(CCCCN2C(=O)C3(OCCO3)c3ccccc32)c2ccccc2C12OCCO2 was read as Lmaj promast 59*, WT yeast gro inh 6, ABCG2 block -7, ABCB1 inh -5 and RAM network inh 2.
For O=C(CSc1nc(COc2ccccc2)nc2ccccc12)NC1CCCC1 the results were Lmaj promast 2, WT yeast gro inh 19, ABCG2 block 7, ABCB1 inh 1 and RAM network inh 4.
COc1ccc(CNC(=S)N/N=C/c2ccncc2)cc1 was read as Lmaj promast 54*, WT yeast gro inh 35, ABCG2 block 6, ABCB1 inh 0 and RAM network inh 1.
Screening Cc1ccc(N(C(=O)Cc2cccs2)C(C(=O)NC2CCCCC2)c2ccccn2)cc1C (stereo not drawn) returned Lmaj promast 36, WT yeast gro inh 17, ABCG2 block -3, ABCB1 inh -1 and RAM network inh 1.
Screening CS(=O)(=O)c1ccc(C(=O)NCCN2C(=O)S/C(=C\c3cccnc3)C2=O)cc1[N+](=O)[O-] returned Lmaj promast 74*, WT yeast gro inh -4, ABCG2 block 0, ABCB1 inh 0 and RAM network inh 1.
For Cc1cccc(-c2nc(Nc3ccc(N4CCOCC4)cc3)c3ccccc3n2)c1 the results were Lmaj promast 74*, WT yeast gro inh 51, ABCG2 block 6, ABCB1 inh 3 and RAM network inh 5.
CCN(CC)S(=O)(=O)c1cccc(-c2nnc(SCC(=O)c3cc(C)n(C)c3C)o2)c1 was read as Lmaj promast 0, WT yeast gro inh -8, ABCG2 block 4, ABCB1 inh 1 and RAM network inh 3.
Screening CCOC(=O)c1cnc(Nc2nc3ccccc3o2)nc1CSC(=S)N(CC)CC returned Lmaj promast 100*, WT yeast gro inh 32, ABCG2 block 6, ABCB1 inh 2 and RAM network inh 0.
`C=CCN(CC=C)C(=S)NC(=O)c1ccc(-c2ccccc2)cc1` gave Lmaj promast 7, WT yeast gro inh 66*, ABCG2 block 2, ABCB1 inh 0 and RAM network inh 0.
Screening CC1CCCC(NC(=O)CSC2CCCCC2)C1C (stereo not drawn) returned Lmaj promast 5, WT yeast gro inh -6, ABCG2 block 0, ABCB1 inh 0 and RAM network inh 0.
For CCOC(=O)C1=C(C)NC(C)=C(C(=O)OCC)C1c1cccs1 the results were Lmaj promast 46, WT yeast gro inh 2, ABCG2 block 21, ABCB1 inh 1 and RAM network inh -2.
`CC1(C)C2CCC1(C)C1(C2)NC(=O)c2ccccc2O1` (stereo not drawn) gave Lmaj promast -1, WT yeast gro inh 16, ABCG2 block 3, ABCB1 inh 0 and RAM network inh 1.
CN1C/C(=C\c2ccc(N3CCOCC3)cc2)C(=O)/C(=C/c2ccc(N3CCOCC3)cc2)C1 was read as Lmaj promast 100*, WT yeast gro inh -13, ABCG2 block 1, ABCB1 inh 0 and RAM network inh 1.
`COCCNC(=O)c1onc(CSc2ccccc2)c1C(=O)O` gave Lmaj promast -7, WT yeast gro inh -1, ABCG2 block 4, ABCB1 inh 1 and RAM network inh 1.
COc1ccc(CCN2C(=O)N(c3ccc(OC)cc3)C(=O)C2CC(=O)Nc2ccccc2)cc1 (stereo not drawn) was read as Lmaj promast 28, WT yeast gro inh 13, ABCG2 block 8, ABCB1 inh 2 and RAM network inh 9.1*.
CCOCCCn1c(SC(C(=O)Nc2cc(C)ccc2C)c2ccccc2)nnc1-c1ccc(Cl)cc1 (stereo not drawn) was read as Lmaj promast 61*, WT yeast gro inh 7, ABCG2 block 1, ABCB1 inh 1 and RAM network inh 5.
